Assay outcomes (PubChem)
Cneo AK release: Cryptococcus neoformans cell lysis inducers, primary screen, AK release luminescence, single concentration; lysis activity, % at 15 µM; 0.2% of 360,000 active; C. neoformans lysis, adenylate kinase release luminescence, 4 h; normalised: neutral wells 0, clomiphene wells 100;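 active = mean lysis activity across replicates of at least 80%, whatever share of replicates individually reach that level; inactive = mean lysis activity below 80%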
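read-out = cell lysis signal | test system = log-phase Cryptococcus neoformans yeast cells | input = cells at 5 × 10^6 per mL | medium = fresh YPD growth medium | signal = luminescent adenylate kinase detection reagent | timing = 4 h at 37 °C static, read 1 h later | dosing = single dose | controls = Clomiphene as positive lysis control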
PGC1a acetyl inh: inhibitors of PGC1a acetylation signal, primary screen, cell-based, U2OS, AlphaScreen, inhibitor mode | AlphaScreen anti-acetyl-lysine; with virally co-expressed GCN5 acetyltransferase | AID 651687, 2012 | 0.17% of 350,000 active | inhibition, % at 15.6 µM;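 active = every replicate shows inhibition of at least 40%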;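 note: 0% = neutral control wells and 100% = positive control wells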
FGF22 binding: binders of human FGF22 protein, primary screen, FGF22 synaptogenesis inhibitor project, biophysical, thermal shift, single point; recombinant FGF22 thermal shift, SYPRO orange fluorescence; percent of sucrose octasulfate shift, DMSO zero; 1.5% of 340,000 active; Fibroblast growth factor 22 (Homo sapiens), Q9HCT0; activity (Tm shift, normalised), % at 9.99 µM;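 active = mean Tm shift, scaled 0 neutral to 100 positive control, at about 1.3% or above, every replicate too, limit read from the data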
Target sequence (Q9HCT0 whole entry, looked up): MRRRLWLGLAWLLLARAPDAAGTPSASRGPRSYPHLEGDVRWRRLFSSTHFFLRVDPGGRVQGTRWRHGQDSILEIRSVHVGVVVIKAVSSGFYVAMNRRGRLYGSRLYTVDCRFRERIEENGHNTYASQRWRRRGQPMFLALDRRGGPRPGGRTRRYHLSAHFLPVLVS
Vif inh: HIV Vif self-association inhibitors, primary screen, imaging, HEK293T, single point; HEK293T cells, Vif self-association by quenched fluorescence, 24 h; 0.35% of 340,000 active; AID 602346, 2012; inhibition, % at 7.49 µM; in the data active = inhibition above about 50%, passing the limit was not always enough
Ecoli rRNA inh: reduced GFP signal of wild-type E. coli, primary screen, bacterial rRNA inhibitor project, GFP/RFP fluorescence, OD600, single point. E. coli WT GFP vs humanized-ribosome RFP mutants, 24 h; hits give low values; DMSO median 0, no signal -100. GFP signal change (wild-type ribosome), % (test concentration not listed). 1.6% of 350,000 active. AID 720706, 2013;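 active = significant combined selectivity score with lowered wild-type GFP, culture density cut under 30%, mutant RFP and density less affected; inactive = any of these conditions unmet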
PglD inh: C. jejuni PglD acetyltransferase inhibitors, primary screen, biochemical, DTNB colorimetric, single point. purified PglD enzyme, DTNB colorimetric CoA detection. inhibition, % at 12.5 µM. 0.098% of 360,000 active; in the data active = inhibition above about 16%, passing the limit was not always enough
* = called active by the depositor; . = not tested or not shown. An excerpt weighted towards active compounds, which were near 2.9% of everything screened.

SMILES	Cneo AK release	PGC1a acetyl inh	FGF22 binding	Vif inh	Ecoli rRNA inh	PglD inh
COc1cc(C(N)=O)cc(Br)c1OCc1ccccc1	.	.	-0.2	-5.8	-27.7*	.
O=C1N[C@@H](Cc2ccccc2)COCc2cn(nn2)CC[C@@H]1Cc1ccc(Cl)cc1	.	.	.	.	-2.2	.
CCCCNC(=O)CN1C(=O)C(CC)Oc2ccc(Cl)cc21 (stereo not drawn)	-0.6	-1.6	.	4.9	.	0.0
C[C@H](CO)N1C[C@H](C)[C@@H](CN(C)C(=O)Nc2cccc3ccccc23)Oc2ccc(NC(=O)Nc3ccccc3)cc2C1=O	0.2	0.7	0.1	.	0.2	-3.5
COC(=O)[C@@H]1[C@@H](CO)[C@@H]2Cn3c(cccc3=O)[C@@H]2N1C(=O)C1CCCCC1	4.9	.	-0.2	.	4.3	2.1
Cc1oc2c(CN3CCOCC3)c(O)ccc2c(=O)c1-c1ccccc1	1.4	14.0	0.1	6.0	-24.5*	3.2
C[C@H](CO)N1C[C@H](C)[C@H](CN(C)C(=O)c2ccccn2)Oc2cc(C3=CCCC3)ccc2S1(=O)=O	0.1	-5.3	-0.3	.	-3.7	1.9
Cc1ccc(NC(=O)/C(=C/c2cccs2)NC(=O)c2ccco2)cc1	.	.	.	-7.7	.	.
COc1ccc2[nH]c(=O)c(CN(CCO)S(=O)(=O)c3ccc(C)cc3)cc2c1	.	.	-0.1	16.9	-23.6*	.
CCC(=O)N(C)C[C@@H]1Oc2ncc(-c3ccccc3C)cc2C(=O)N([C@H](C)CO)C[C@H]1C	1.7	4.9	-0.4	.	-2.8	-2.5
CCCCCCCC[n+]1cccc(C(=O)N(CC)CC)c1	.	.	43.4*	13.1	.	.
CS(=O)(=O)c1ccc(Cl)c(NC(=O)CCc2ccccc2)c1	.	-13.1	43.4*	7.2	8.9	.
O=C(Nc1ccccc1)N1C[C@@H]2[C@H](c3ccccc31)[C@@H](CO)N2C(=O)c1ccccn1	-1.5	-9.2	-1.6	.	0.3	3.0
c1cc2c3c(cccc3c1)C(N1CCCCCC1)=N2	-1.5	-86.4	.	0.6	.	2.1
O=C(Nc1cccc([N+](=O)[O-])c1)Nc1cccc([N+](=O)[O-])c1	.	.	0.3	-16.8	-18.5*	.
O=C1C(Cc2ccccc2)Nc2ncnc(N3CCc4ccccc4C3)c2N1Cc1ccc(Cl)cc1 (stereo not drawn)	5.5	.	.	-0.4	.	-4.2
C[C@@H]1CC(=O)NCC/C=C\C[C@H](c2cccc(Cl)c2)NC1=O	.	.	.	.	1.8	.
CCCc1[nH]n(-c2nc3ccccc3s2)c(=O)c1C=NCCCN(CC)CC	.	10.1	0.8	-0.9	-21.6*	.
Nc1nc(=S)ss1	0.0	7.0	-0.5	-0.1	-13.3*	2.8
CCOc1cc(/C=N/Nc2nc(N3CCCCC3)nc(N3CCCCC3)n2)ccc1OC(=O)c1ccco1	1.0	-3.9	43.0*	-11.7	8.6	-8.1
Cc1ccc(OCC(=O)Nc2sc3c(c2C#N)CC(C)(C)NC3(C)C)cc1	.	-26.4	43.5*	4.7	-7.2	.
CNC[C@@H]1OCCCC[C@@H](C)Oc2ccc(NS(=O)(=O)c3ccc(Cl)cc3)cc2C(=O)N([C@H](C)CO)C[C@H]1C	100.1*	-12.9	-0.4	.	8.6	-1.6
COc1ccc(NC(=O)N(C)C[C@H]2Oc3ccc(NS(=O)(=O)c4ccc(F)cc4)cc3CC(=O)N([C@@H](C)CO)C[C@@H]2C)cc1	.	7.7	0.2	.	4.6	.
C[C@H]1CN([C@@H](C)CO)C(=O)c2cc(C3=CCCCC3)cnc2O[C@@H]1CN(C)C(=O)c1ccncc1	1.3	6.7	0.1	.	0.4	4.3
COc1ccc2[nH]c3c4c(ccc3c2c1)C(=O)C=CC4=O	-1.9	24.6	-0.4	51.5*	-3.9	0.1
O=[N+]([O-])c1ccc(O)c(C(C#Cc2ccccc2)N2CCOCC2)c1 (stereo not drawn)	.	-1.2	-0.1	0.0	-31.9*	.
O=C(Nc1cccc(-c2cn3cccnc3n2)c1)c1ccc(Br)o1	-2.0	-8.8	.	81.1*	-5.7	1.6
